Laboratory results: ChEMBL document CHEMBL3045178, “Metabolites from Aspergillus fumigatus, an endophytic fungus associated with Melia azedarach, and their antifungal, antifeedant, and toxic activities” (J Agric Food Chem, 2012)
≈ marks a conversion by molar mass, not a printed value.

Key:
[1] = test system: Colletotrichum gloeosporioides; experiment: Antifungal activity against Colletotrichum gloeosporioides at 28 degC after 48 hr microbroth dilution method; assay type: functional
Method in brief: (§1)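 Plant-pathogenic fungi isolated from infected plant organs. Fungi grown 18 h in PD medium at 28 ± 0.5 °C and 150 rpm, then diluted to about 1 × 10^6 CFU in PD medium. Compounds at 2 mg/mL DMSO stock, serially diluted in triplicate in PD medium in 96-well plates before the fungal suspension was added. DMSO served as negative control. After 48 h at 28 ± 0.5 °C, MIC taken as the lowest concentration with no visible growth.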

[2] = Toxicity in Artemia salina (brine shrimp) […]; assay type: organism-based; settings: in vivo
Fusarium graminearum = experiment: Antifungal activity against Fusarium graminearum at 28 degC after 48 hr microbroth dilution method; assay type: functional
Method in brief: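 Microbroth dilution in PD medium. Fungi were grown 18 h at 28 ± 0.5 °C and 150 rpm, then diluted to about 1 × 10^6 CFU. Compounds (2 mg/mL DMSO stock) were serially diluted in triplicate and fungal suspension added. Incubated 48 h at 28 ± 0.5 °C. MIC was the lowest concentration with no visible growth. Controls: DMSO, carbendazim, hymexazol.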

Botrytis cinerea = experiment: Antifungal activity against Botryotinia fuckeliana at 28 degC after 48 hr microbroth dilution method; assay type: functional; method in brief: as §1
Alternaria solani = experiment: Antifungal activity against Alternaria solani at 28 degC after 48 hr microbroth dilution method; assay type: functional; method in brief: as §1
Fusarium solani = experiment: Antifungal activity against Fusarium solani at 28 degC after 48 hr microbroth dilution method; assay type: functional; method in brief: as §1
Mythimna separata = experiment: Antifeedant activity against Mythimna separata (Oriental armyworm) larvae assessed as antifeedant index by area of the leaf consumed; assay type: functional; parameters: concentration or dose not given beside the values
Method in brief: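 Positive control prepared at 10 mg/mL in acetone; leaves treated with acetone alone served as control. Ten treated leaves and 10 larvae per Petri dish lined with moistened filter paper. Held at 25 ± 2 °C, 12L:12D, 65−80% rh. Leaf area consumed recorded after 48 h. AFI = (C − T)/C × 100%, from control and treated areas consumed. Three repetitions.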

Alternaria alternata = experiment: Antifungal activity against Alternaria alternata at 28 degC after 48 hr microbroth dilution method; assay type: functional; method in brief: as §1
[3] = test system: Fusarium oxysporum f. sp. vasinfectum; experiment: Antifungal activity against Fusarium oxysporum f. sp. vasinfectum at 28 degC after 48 hr microbroth dilution method; assay type: functional; method in brief: as §1
[4] = test system: Fusarium oxysporum f. sp. niveum; experiment: Antifungal activity against Fusarium oxysporum f. sp. niveum at 28 degC after 48 hr microbroth dilution method; assay type: functional; method in brief: as §1

| SMILES | MIC [1] | LC50 [2] | MIC (Fusarium graminearum) | MIC (Botrytis cinerea) | MIC (Alternaria solani) | MIC (Fusarium solani) | AFI (Mythimna separata) | MIC (Alternaria alternata) | MIC [3] | MIC [4] |
| --- | --- | --- | --- | --- | --- | --- | --- | --- | --- | --- |
| COc1ccc2c3c([nH]c2c1)[C@H](C=C(C)C)N1C(=O)[C@@H]2CCCN2C(=O)[C@@H]1C3 [FUMITREMORGIN] | 12.5 µg/mL (≈ 32.9 µM) | 40.5 µg/mL (≈ 107 µM) | 12.5 µg/mL (≈ 32.9 µM) | 12.5 µg/mL (≈ 32.9 µM) | 25 µg/mL (≈ 65.9 µM) | 50 µg/mL (≈ 132 µM) | 15% | 12.5 µg/mL (≈ 32.9 µM) | 50 µg/mL (≈ 132 µM) | 25 µg/mL (≈ 65.9 µM) |
| C[C@H]1C(=O)N2c3ccccc3[C@@]3(O)C[C@@H]4C(=O)N[C@](C)(c5nc6ccccc6c(=O)n54)N1[C@@H]23 [FUMIQUINAZOLINE D] | 25 µg/mL (≈ 56.4 µM) | > 100 µg/mL | 25 µg/mL (≈ 56.4 µM) | 25 µg/mL (≈ 56.4 µM) | 25 µg/mL (≈ 56.4 µM) | > 100 µg/mL | 10% | 25 µg/mL (≈ 56.4 µM) | 50 µg/mL (≈ 113 µM) | 50 µg/mL (≈ 113 µM) |
| C[C@@H]1NC(=O)[C@@H](Cc2c[nH]c3ccccc23)n2c1nc1ccccc1c2=O [FUMIQUINAZOLINE F] | 12.5 µg/mL (≈ 34.9 µM) | 55.3 µg/mL (≈ 154 µM) | 12.5 µg/mL (≈ 34.9 µM) | 12.5 µg/mL (≈ 34.9 µM) | 25 µg/mL (≈ 69.8 µM) | 50 µg/mL (≈ 140 µM) | 30% | 12.5 µg/mL (≈ 34.9 µM) | 50 µg/mL (≈ 140 µM) | 25 µg/mL (≈ 69.8 µM) |
| CC(=O)O[C@@H]1C[C@H](O)[C@@]23CO[C@@H](O)[C@]1(C)[C@@H]2C[C@@H](O)[C@]1(C)[C@@H]3C(=O)[C@H](OC(C)=O)[C@@]2(C)[C@H](c3ccoc3)C[C@H]3O[C@]321 [TOOSENDANIN] | – | < 1 µg/mL | – | – | – | – | 97.5% | – | – | – |
| O=C1N[C@@H](CO)C(=O)N2C[C@H](O)C[C@@H]12 | – | > 100 µg/mL | – | – | – | – | – | – | – | – |
| COc1ccc2c3c([nH]c2c1)[C@H](CC(C)(C)O)N1C(=O)[C@@H]2CCCN2C(=O)[C@@]1(O)[C@H]3O | 25 µg/mL (≈ 58.2 µM) | 73.2 µg/mL (≈ 170 µM) | 25 µg/mL (≈ 58.2 µM) | 25 µg/mL (≈ 58.2 µM) | 25 µg/mL (≈ 58.2 µM) | 50 µg/mL (≈ 116 µM) | – | 25 µg/mL (≈ 58.2 µM) | 50 µg/mL (≈ 116 µM) | 25 µg/mL (≈ 58.2 µM) |
| C[C@@H]1C(=O)N2c3ccccc3[C@@]3(O)C[C@H](n4cnc5ccccc5c4=O)C(=O)N1[C@H]23 [TRYPTOQUIVALINE O] | 100 µg/mL (≈ 249 µM) | 72.8 µg/mL (≈ 181 µM) | 50 µg/mL (≈ 124 µM) | 25 µg/mL (≈ 62.1 µM) | 12.5 µg/mL (≈ 31.1 µM) | > 100 µg/mL | – | 25 µg/mL (≈ 62.1 µM) | > 100 µg/mL | > 100 µg/mL |
| COc1ccc2c(c1)NC(=O)[C@@]21C=C2C(=O)N3CCC[C@H]3C(=O)N2[C@H]1C=C(C)C [SPIROTRYPROSTATIN B] | – | > 100 µg/mL | – | – | – | – | – | – | – | – |
| COc1ccc2c(C[C@@H]3NC(=O)[C@@H]4CCCN4C3=O)c(CC=C(C)C)[nH]c2c1 [TRYPROSTATIN A] | – | 44.8 µg/mL (≈ 117 µM) | – | – | – | – | – | – | – | – |
| O=C1CCC(O)c2cccc(O)c21 (configuration not stated) [4,8-DIHYDROXY-1-TETRALONE] | 12.5 µg/mL (≈ 70.2 µM) | 52.7 µg/mL (≈ 296 µM) | 12.5 µg/mL (≈ 70.2 µM) | 12.5 µg/mL (≈ 70.2 µM) | 12.5 µg/mL (≈ 70.2 µM) | 50 µg/mL (≈ 281 µM) | – | 12.5 µg/mL (≈ 70.2 µM) | 50 µg/mL (≈ 281 µM) | 25 µg/mL (≈ 140 µM) |
| O=C1C[C@@H](O)[C@H](O)c2cccc(O)c21 (relative stereo) | – | > 100 µg/mL | – | – | – | – | – | – | – | – |
| CC/C=C\[C@H](O)[C@H](O)C1=C(C)C(=O)[C@]2(O1)C(=O)N[C@@](OC)(C(=O)c1ccccc1)[C@@H]2O [PSEUROTIN A] | – | > 100 µg/mL | – | – | – | – | – | – | – | – |
| C[C@@H]1NC(=O)[C@@H]2C[C@@H](O)CN2C1=O | – | 66.1 µg/mL (≈ 359 µM) | – | – | – | – | – | – | – | – |
| C[C@@H]1N[C@H]2N(C1=O)c1ccccc1[C@@]2(O)C[C@@H]1C(=O)N[C@](C)(O)c2nc3ccccc3c(=O)n21 [3-HYDROXYFUMIQUINAZOLINE A] | 12.5 µg/mL (≈ 27.1 µM) | 80.8 µg/mL (≈ 175 µM) | 12.5 µg/mL (≈ 27.1 µM) | 12.5 µg/mL (≈ 27.1 µM) | 12.5 µg/mL (≈ 27.1 µM) | 100 µg/mL (≈ 217 µM) | 7.5% | 12.5 µg/mL (≈ 27.1 µM) | 50 µg/mL (≈ 108 µM) | 50 µg/mL (≈ 108 µM) |
| CC(C)C[C@@H]1NC(=O)[C@@H]2CC(O)CN2C1=O (some centres not stated) | – | > 100 µg/mL | – | – | – | – | – | – | – | – |
| COC(=O)Nc1nc2ccccc2[nH]1 [CARBENDAZIM] | 6.25 µg/mL (≈ 32.7 µM) | – | 6.25 µg/mL (≈ 32.7 µM) | 12.5 µg/mL (≈ 65.4 µM) | 12.5 µg/mL (≈ 65.4 µM) | 25 µg/mL (≈ 131 µM) | – | 6.25 µg/mL (≈ 32.7 µM) | 25 µg/mL (≈ 131 µM) | 12.5 µg/mL (≈ 65.4 µM) |
| C[C@@H]1NC(=O)[C@H]2CCCN2C1=O | – | > 100 µg/mL | – | – | – | – | – | – | – | – |
| O=C1NCC(=O)N2CCC[C@@H]12 [CYCLO(PROLYLGLYCYL)] | – | > 100 µg/mL | – | – | – | – | – | – | – | – |
| O=C1N[C@@H](Cc2c[nH]c3ccccc23)C(=O)N2CCC[C@@H]12 [BREVIANAMIDE F] | – | 83.7 µg/mL (≈ 295 µM) | – | – | – | – | – | – | – | – |
